# Screening data deposited in PubChem BioAssay by several laboratories.
# MC4R antagonist: antagonists of human melanocortin 4 receptor (MC4R); P32245; MC4R-expressing cells, MTII-stimulated cAMP, LANCE TR-FRET; inhibition, % at 6.5 µM; 360,000 compounds, 0.48% hits;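 active = inhibition above its plate's cutoff, the mean of tested wells on that plate plus 3 SD, cut at about 29% in these data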;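 note: 0% = Melanotan II alone and 100% = Melanotan II plus saturating MCL0020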
# Target sequence (P32245 whole entry, looked up): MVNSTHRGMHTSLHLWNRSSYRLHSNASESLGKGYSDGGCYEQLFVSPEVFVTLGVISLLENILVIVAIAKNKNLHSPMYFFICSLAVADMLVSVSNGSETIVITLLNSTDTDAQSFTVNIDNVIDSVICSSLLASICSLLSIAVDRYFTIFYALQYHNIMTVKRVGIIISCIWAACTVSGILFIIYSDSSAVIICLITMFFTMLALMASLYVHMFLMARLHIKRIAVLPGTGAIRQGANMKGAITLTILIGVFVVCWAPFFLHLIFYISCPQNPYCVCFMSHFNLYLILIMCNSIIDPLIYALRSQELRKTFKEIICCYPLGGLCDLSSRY
#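 Material: human MC4R-expressing U2OS cells. Probe or stimulus: Melanotan II challenge. Dosing: 6.5 µM single dose. Times: 30-min compound, 1-h challenge, 1-h detection, room temperature. Technique: TR-FRET with Eu-cAMP and labeled anti-cAMP, 671 nm. Replication: singlicate.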
# Granule exo inh: blocks lytic granule exocytosis | TALL-104 LAMP-1 surface exposure, flow cytometry; cells stimulated with thapsigargin and PMA | inhibition, % at 10 µM | 360,000 compounds, 0.66% hits | AID 651702;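 active = inhibition above about 55%, limit read from the data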
# EBI2 block: antagonists of human EBI2 receptor | EBI2 beta-arrestin recruitment, luminescence, 7a,25-OHC stimulated | inhibition, % at 5 µM | P32249 | 360,000 compounds, 0.81% hits; in the data active = inhibition above about 38%;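 note: enzyme fragment complementation signal reports receptor beta-arrestin coupling in cells; 0% = agonist plus DMSO wells and 100% = wells without agonist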
# Myeloid diff MLP: promotes myeloid progenitor differentiation; ER-HoxA9 myeloid progenitors, lysozyme-GFP differentiation, flow cytometry; calls only at 10 µM; 360,000 compounds, 1% hits;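 active = normalized GFP-positive differentiation at or above the plate's own cutoff, the solvent-only control mean plus 3 SD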;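 note: cells exposed to compound for four days before flow analysis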
# MC4R barr agon: human MC4R agonism via beta-arrestin; U2OS MC4R beta-arrestin complementation, luminescence; percent of melanotan II response, DMSO zero; P32245; AID 540308; activation, % at 8.9 µM; 360,000 compounds, 0.98% hits;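 active = activation above a per-plate cutoff, the mean activation of sample wells on that plate plus 3 SD, cut at about 8% in these data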
# EBI2 conf: confirmation of human EBI2 receptor antagonists | shares compounds with EBI2 block | inhibition, % at 5 µM | EBI2 beta-arrestin luminescence, 7a,25-OHC antagonism | 2,400 compounds, 29% hits | AID 651997;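 active = inhibition of at least 50%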
# EBI2 ag: activates EBI2, counter-screen for EBI2 antagonists. shares compounds with EBI2 block. EBI2-expressing cells, agonist mode, luminescence, 60 min; 0% vehicle, 100% 7α,25-dihydroxycholesterol control. activation, % at 5 µM. 2,400 tested, under 10 active. AID 652000;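 active = activation of at least 50%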
# bGal counter: inhibits E. coli beta-galactosidase, counter-screen for EBI2 antagonists; shares compounds with EBI2 block; purified beta-galactosidase, luminescent Galacton Star, 15 min; inhibition, % at 5 µM; 2,400 compounds, 1% hits; AID 652176;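 active = replicate-average signal at least 3 plate SD below neutral wells, shown as high inhibition, flagging enzyme-inhibiting false positives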;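 note: 0% = DMSO wells with enzyme and 100% = wells lacking enzyme; higher means stronger loss of beta-gal luminescence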
# Active calls of the source: *; i = inactive; · = no result shown. In the library only some 3.7% were active in any assay of this set; here they are far more common.
SMILES,MC4R antagonist,Granule exo inh,EBI2 block,Myeloid diff MLP,MC4R barr agon,EBI2 conf,EBI2 ag,bGal counter
COC(=O)c1ccc(CSc2nnc(Nc3ccc(C)cc3)s2)o1,9,2,38*,·,3,48,2,7
O=C(OCc1nnc(-c2ccc([N+](=O)[O-])cc2)o1)C1CCN(C(=O)c2ccc(Cl)cc2)CC1,0,2,50*,i,0,15,4,4
O=S(=O)(NC1=NCCC1)c1cccc(NC(=S)Nc2ccc(OC(F)F)cc2)c1,4,0,48*,i,0,31,-1,-4
O=C(NNC(=O)c1cccc([N+](=O)[O-])c1)c1ccncc1,16,-2,10,i,0,·,·,·
CC(CCc1ccccc1)NCc1ccc(Cl)cc1Cl (stereo not given),5,23,62*,i,3,32,1,2
O=C(/C=C/c1ccco1)NCC(=O)N/N=C/c1ccc(Cl)cc1,2,1,30,i,-1,·,·,·
Cc1cc(NC(=O)c2coc(=O)c(Br)c2)ccc1C(C)C,1,33,-1,i,2,·,·,·
COc1ccc(N(CC(=O)NCCSc2ccc(C)cc2)S(=O)(=O)c2ccccc2)c(OC)c1,3,1,81*,i,0,47,1,2
COc1ccc(NC(=O)c2cccc(-c3ccc(O)cc3)c2)cn1,4,0,10,i,-2,·,·,·
Cc1ccc(S(=O)(=O)N2CCN(C(=O)COc3ccc(Br)cc3)CC2)cc1,11,9,94*,i,-2,72*,-1,-14
COc1ccc(-c2ccc3c(N)c(C(=O)c4ccc(OC)c(OC)c4)sc3n2)cc1,-15,2,29,i,0,·,·,·
CCN(CC)CCNC(=O)C12CC3CC(C)(CC(C)(C3)C1)C2,10,-1,-8,i,0,·,·,·
COc1ccc(OC)c(CN2C(=O)CCC2(C)c2nnnn2-c2c(C)cccc2C)c1 (stereo not given),·,0,-2,i,·,·,·,·
Cc1ccc2nc(-c3ccccc3Cl)cc(C(=O)Nc3cc(C)on3)c2c1,2,0,60*,i,-1,46,-1,-3
CS(=O)(=O)Nc1cccc(NC(=O)c2cccc3c(-c4ccc(F)c(F)c4)coc23)c1,12,-1,-2,i,-1,·,·,·
Cc1ccc(CNC(=O)c2ccc(S(=O)(=O)N3CCCCC3)cc2)cc1,9,-3,64*,i,3,27,2,2
CSc1ccc(C(=S)N2CCN(C(c3ccccc3)c3ccccc3)CC2)cc1,7,0,83*,i,-2,39,1,8
Cc1ccc(Nc2nnc(SCC3CCCCO3)s2)cc1 (stereo not given),9,7,59*,i,-1,37,-2,-7
CC(=O)Nc1ccc(S(=O)(=O)c2ccnc3cc(Cl)ccc23)cc1,1,-2,1,i,-1,·,·,·
COc1cc2c(cc1O)[C@@H]1Cc3cc(OC)c(OC)cc3C(C2)N1C,-1,-3,-2,i,0,·,·,·
COC(=O)C1CCN(C(=O)C2CC(=O)N(c3ccc(C)c(Cl)c3)C2)CC1 (stereo not given),1,-3,-6,i,-1,·,·,·
Cc1ccc(C(=O)COC(=O)c2ccc3c(c2)C(=O)N(c2cccc4ncccc24)C3=O)cc1C,1,-1,48*,i,4,1,-2,-9
COc1ccc(-n2cc(-c3ccccc3)nc2SC)cc1,7,8,42*,i,0,34,0,3
Cn1nnc2c[n+](CC(=O)c3ccc4ccccc4c3)cc(Br)c21,9,10,66*,i,0,67*,2,6
O=C1C(=O)N(c2ccc(O)cc2)C(c2ccccc2[N+](=O)[O-])/C1=C(\O)c1ccccc1 (stereo not given),12,4,-5,i,1,·,·,·
O=C(CCc1nc(-c2ccccc2Cl)no1)NC1CCCCC1,3,-9,-5,i,-2,·,·,·
